Experimental data: ChEMBL document CHEMBL3352280, “Modulation of cAMP-specific PDE without emetogenic activity: new sulfide-like PDE7 inhibitors” (J Med Chem, 2014)
pIC50: −log10 of the molar value. Active and inactive are the calls of the source. No cut-off for these calls is given here.

Columns and labels:
[1] = target: T1, High affinity 3',5'-cyclic-AMP phosphodiesterase 7A (Homo sapiens, UniProt Q13946); assay: Inhibition of human recombinant PDE7A1 assessed as inhibition of hydrolysis of [3H]cAMP at 10 uM after 20 mins by scintillation proximity assay
T1 sequence (Q13946 whole entry): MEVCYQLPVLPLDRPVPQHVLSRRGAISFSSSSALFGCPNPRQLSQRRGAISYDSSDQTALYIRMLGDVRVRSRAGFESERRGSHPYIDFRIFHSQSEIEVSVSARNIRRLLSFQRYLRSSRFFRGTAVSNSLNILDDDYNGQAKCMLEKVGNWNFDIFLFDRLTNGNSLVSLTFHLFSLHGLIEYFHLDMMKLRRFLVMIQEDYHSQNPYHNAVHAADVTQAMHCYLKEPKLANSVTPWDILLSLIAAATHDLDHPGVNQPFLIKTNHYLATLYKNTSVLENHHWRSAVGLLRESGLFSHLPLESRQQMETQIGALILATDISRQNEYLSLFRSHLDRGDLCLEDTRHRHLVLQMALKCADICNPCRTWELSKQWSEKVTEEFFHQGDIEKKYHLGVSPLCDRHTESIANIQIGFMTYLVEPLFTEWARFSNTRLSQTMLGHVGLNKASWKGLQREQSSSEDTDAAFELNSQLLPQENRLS
Summary of the method: (§1)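 Scintillation proximity assay with human recombinant enzyme: PDE7A1 0.02 U, PDE3A 0.02 U, PDE7B 0.5 U, PDE8A 0.5 U. Enzyme incubated with 5 nCi [3H]cAMP and inhibitor in kit buffer for 20 min at 30 °C. SPA beads added and shaken 1 h at room temperature, settled 30 min, radioactivity counted.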

[2] = target: T1, High affinity 3',5'-cyclic-AMP phosphodiesterase 7A; assay: Inhibition of human recombinant PDE7A1 assessed as inhibition of hydrolysis of [3H]cAMP after 20 mins by scintillation proximity assay; summary of the method: as §1
Astrocyte = assay: Inhibition of LPS-induced NO production in rat astrocytes treated for 1 hr at 10 uM before LPS challenge measured after 24 hrs by Griess assay; type: functional, cell-based
Summary of the method: (§2)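 After 2 days, cells were pretreated with compound (10 μM), then LPS (10 μg/mL) was added for 24 h. Nitrite in the supernatant was measured by Griess reagent (15 min, room temperature, absorbance 492/540 nm). Mean ± SD of three experiments.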

SH-SY5Y = assay: Cytoprotective activity against 6-OHDA-induced death of human SH-SY5Y cells pretreated for 1 hr at 10 uM measured 16 hrs post 6-OHDA challenge by MTT assay; type: functional, cell-based
Summary of the method: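 Human neuroblastoma SH-SY5Y grown in F12/EMEM with 2 mM glutamine, 1% nonessential amino acids and 15% FBS at 37 °C, 5% CO2. Semiconfluent cells pretreated 1 h with compound, then 6-OHDA (35 μM) added for 16 h. Viability by MTT (0.5 mg/mL, 4 h), SDS/HCl solubilisation, absorbance 595 nm. Mean ± SD of three experiments.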

[3] = target: T2, 3',5'-cyclic-AMP phosphodiesterase 7B (Homo sapiens, UniProt Q9NP56); assay: Inhibition of human recombinant PDE7B assessed as inhibition of hydrolysis of [3H]cAMP at 10 uM after 20 mins by scintillation proximity assay; summary of the method: as §1
T2 sequence (Q9NP56 whole entry): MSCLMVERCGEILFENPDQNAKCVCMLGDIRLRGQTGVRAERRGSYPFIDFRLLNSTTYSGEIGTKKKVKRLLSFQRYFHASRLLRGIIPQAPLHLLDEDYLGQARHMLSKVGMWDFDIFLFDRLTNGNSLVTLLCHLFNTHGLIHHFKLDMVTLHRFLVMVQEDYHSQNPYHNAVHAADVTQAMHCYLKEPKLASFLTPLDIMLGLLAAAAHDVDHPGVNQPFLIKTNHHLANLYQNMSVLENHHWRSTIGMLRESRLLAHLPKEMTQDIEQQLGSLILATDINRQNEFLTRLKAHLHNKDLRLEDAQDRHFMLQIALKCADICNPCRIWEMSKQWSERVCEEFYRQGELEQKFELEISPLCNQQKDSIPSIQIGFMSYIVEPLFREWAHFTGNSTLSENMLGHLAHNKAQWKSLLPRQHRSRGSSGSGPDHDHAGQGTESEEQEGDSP

[4] = target: T3, 3',5'-cyclic-AMP phosphodiesterase 4B (Homo sapiens, UniProt Q07343); assay: Inhibition of human recombinant PDE4B2 assessed at 10 uM after 60 mins by IMAP fluorescence polarization assay
T3 sequence (Q07343 whole entry): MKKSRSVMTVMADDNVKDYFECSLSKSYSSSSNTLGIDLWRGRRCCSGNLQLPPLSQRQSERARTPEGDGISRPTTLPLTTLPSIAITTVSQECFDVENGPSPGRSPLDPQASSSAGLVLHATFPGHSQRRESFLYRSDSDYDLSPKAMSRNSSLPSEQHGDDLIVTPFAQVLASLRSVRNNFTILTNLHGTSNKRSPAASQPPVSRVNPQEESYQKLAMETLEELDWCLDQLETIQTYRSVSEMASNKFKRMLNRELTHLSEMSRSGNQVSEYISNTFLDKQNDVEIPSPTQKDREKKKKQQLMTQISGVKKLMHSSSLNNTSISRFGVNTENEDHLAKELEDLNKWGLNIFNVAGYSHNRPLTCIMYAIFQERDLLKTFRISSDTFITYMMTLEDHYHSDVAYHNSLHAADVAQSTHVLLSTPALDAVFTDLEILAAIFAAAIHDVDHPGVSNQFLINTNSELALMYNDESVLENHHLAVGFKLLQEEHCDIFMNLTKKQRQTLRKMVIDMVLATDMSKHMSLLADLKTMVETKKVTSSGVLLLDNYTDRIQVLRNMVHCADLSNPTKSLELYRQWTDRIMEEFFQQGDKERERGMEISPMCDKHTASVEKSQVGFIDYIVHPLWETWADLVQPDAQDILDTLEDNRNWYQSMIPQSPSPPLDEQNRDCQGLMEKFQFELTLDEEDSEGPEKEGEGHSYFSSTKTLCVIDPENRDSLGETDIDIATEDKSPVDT

[5] = target: T4, 3',5'-cyclic-AMP phosphodiesterase 4D (Homo sapiens, UniProt Q08499); assay: Inhibition of human recombinant PDE4D3 assessed at 10 uM after 60 mins by IMAP fluorescence polarization assay
T4 sequence (Q08499 whole entry): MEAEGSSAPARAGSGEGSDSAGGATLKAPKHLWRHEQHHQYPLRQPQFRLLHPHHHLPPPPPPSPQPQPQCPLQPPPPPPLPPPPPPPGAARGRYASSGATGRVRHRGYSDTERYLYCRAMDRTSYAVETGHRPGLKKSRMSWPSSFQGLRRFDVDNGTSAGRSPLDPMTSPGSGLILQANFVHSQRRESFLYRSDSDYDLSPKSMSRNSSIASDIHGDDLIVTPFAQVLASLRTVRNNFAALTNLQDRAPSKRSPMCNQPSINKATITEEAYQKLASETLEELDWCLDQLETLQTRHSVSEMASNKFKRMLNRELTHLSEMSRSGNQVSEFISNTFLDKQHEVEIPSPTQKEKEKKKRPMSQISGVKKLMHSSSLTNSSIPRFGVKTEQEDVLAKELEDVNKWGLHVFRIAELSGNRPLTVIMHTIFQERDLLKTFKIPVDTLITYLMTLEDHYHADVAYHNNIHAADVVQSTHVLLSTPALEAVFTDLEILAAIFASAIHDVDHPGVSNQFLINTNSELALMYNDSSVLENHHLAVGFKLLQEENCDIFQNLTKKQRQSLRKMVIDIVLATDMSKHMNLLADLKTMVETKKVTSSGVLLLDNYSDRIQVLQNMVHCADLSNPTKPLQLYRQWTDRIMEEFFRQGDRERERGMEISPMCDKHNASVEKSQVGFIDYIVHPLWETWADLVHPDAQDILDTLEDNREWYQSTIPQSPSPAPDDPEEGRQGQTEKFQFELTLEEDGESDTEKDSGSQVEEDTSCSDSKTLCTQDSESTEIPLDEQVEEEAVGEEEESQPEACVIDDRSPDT

[6] = target: cGMP-inhibited 3',5'-cyclic phosphodiesterase 3A (Homo sapiens) (UniProt Q14432); assay: Inhibition of human recombinant PDE3A assessed as inhibition of hydrolysis of [3H]cAMP at 10 uM after 20 mins by scintillation proximity assay; summary of the method: as §1
Sequence of cGMP-inhibited 3',5'-cyclic phosphodiesterase 3A (Homo sapiens) (Q14432 whole entry): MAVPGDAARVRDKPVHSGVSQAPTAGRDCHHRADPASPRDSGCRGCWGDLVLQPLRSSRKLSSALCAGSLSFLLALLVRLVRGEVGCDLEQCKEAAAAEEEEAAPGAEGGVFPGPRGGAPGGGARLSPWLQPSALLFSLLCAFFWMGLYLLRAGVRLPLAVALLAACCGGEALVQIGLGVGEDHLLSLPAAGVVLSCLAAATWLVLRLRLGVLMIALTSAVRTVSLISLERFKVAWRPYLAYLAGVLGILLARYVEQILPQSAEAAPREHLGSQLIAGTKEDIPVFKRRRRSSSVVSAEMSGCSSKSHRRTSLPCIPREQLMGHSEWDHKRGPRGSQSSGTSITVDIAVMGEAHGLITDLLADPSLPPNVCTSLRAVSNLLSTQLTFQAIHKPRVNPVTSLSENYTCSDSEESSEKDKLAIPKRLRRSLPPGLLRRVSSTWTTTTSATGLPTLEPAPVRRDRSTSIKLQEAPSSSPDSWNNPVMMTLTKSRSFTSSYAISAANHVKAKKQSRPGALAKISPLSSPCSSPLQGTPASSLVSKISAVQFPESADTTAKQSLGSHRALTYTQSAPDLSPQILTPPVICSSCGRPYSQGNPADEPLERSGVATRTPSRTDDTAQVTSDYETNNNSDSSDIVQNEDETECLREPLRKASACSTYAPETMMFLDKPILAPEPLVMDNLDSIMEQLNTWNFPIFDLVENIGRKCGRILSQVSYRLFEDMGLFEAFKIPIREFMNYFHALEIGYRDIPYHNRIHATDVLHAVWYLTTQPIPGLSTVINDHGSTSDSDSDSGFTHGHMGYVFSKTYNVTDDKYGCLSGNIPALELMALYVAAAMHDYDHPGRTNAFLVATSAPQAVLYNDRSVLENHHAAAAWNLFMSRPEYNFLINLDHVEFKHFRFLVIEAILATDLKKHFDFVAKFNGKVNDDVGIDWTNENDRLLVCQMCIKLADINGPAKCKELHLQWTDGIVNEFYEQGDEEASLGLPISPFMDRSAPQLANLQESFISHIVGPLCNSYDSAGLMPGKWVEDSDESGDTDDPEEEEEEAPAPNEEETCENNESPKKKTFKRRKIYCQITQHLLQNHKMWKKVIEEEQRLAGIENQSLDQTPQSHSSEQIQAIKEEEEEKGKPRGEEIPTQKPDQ

[7] = target: T2, 3',5'-cyclic-AMP phosphodiesterase 7B; assay: Inhibition of human recombinant PDE7B assessed as inhibition of hydrolysis of [3H]cAMP after 20 mins by scintillation proximity assay; summary of the method: as §1
Microglia = assay: Inhibition of LPS-induced NO production in rat microglia treated for 1 hr at 10 uM before LPS challenge measured after 24 hrs by Griess assay; type: functional; summary of the method: as §2
[8] = target: T4, 3',5'-cyclic-AMP phosphodiesterase 4D; assay: Inhibition of human recombinant PDE4D3 assessed after 60 mins by IMAP fluorescence polarization assay
[9] = target: T3, 3',5'-cyclic-AMP phosphodiesterase 4B; assay: Inhibition of human recombinant PDE4B2 assessed after 60 mins by IMAP fluorescence polarization assay

| Compound | inhibition [1] | pIC50 [2] | other results |
| --- | --- | --- | --- |
| CC(=O)NNc1ccccc1Sc1ccccc1Br | 27% |  |  |
| O=[N+]([O-])c1cc(Cl)ccc1Sc1ccc(Br)cc1 | 11% |  |  |
| O=[N+]([O-])c1ccsc1Sc1sccc1[N+](=O)[O-] | 31% |  |  |
| CC(=O)Nc1ccc(Sc2ccc([N+](=O)[O-])cc2Cl)cc1 | 26% |  |  |
| O=[N+]([O-])c1ccc(Sc2ccc([N+](=O)[O-])cc2Cl)cc1 | 1% |  |  |
| CC(=O)Nc1ccc(Sc2ccc(Cl)cc2[N+](=O)[O-])cc1 | 7% |  |  |
| CC(C)c1ccc(Sc2ccc([N+](=O)[O-])cc2Cl)cc1 | 15% |  |  |
| Nc1ccccc1Sc1ccc(F)cc1[N+](=O)[O-] | 38% |  |  |
| Nc1ccc(Sc2ccc(Cl)cc2N)cc1 | 13% |  |  |
| O=[N+]([O-])c1cc(Cl)ccc1SCc1ccccc1Br | 31% |  |  |
| Nc1ccccc1Sc1ccc(Cl)cc1[N+](=O)[O-] | 69% | 5.24 |  |
| Nc1ccc(Oc2ccc(Cl)cc2[N+](=O)[O-])cc1 | 70% | 5.48 |  |
| Nc1ccc(Sc2ccc([N+](=O)[O-])cc2C(F)(F)F)cc1 | 63% | 5.03 |  |
| COc1ccc(Sc2ccncc2)cc1 | 18% |  |  |
| Nc1ccccc1Sc1ccc([N+](=O)[O-])cc1Cl | 60% | 5.06 |  |
| O=[N+]([O-])c1ccc(Cl)cc1Sc1ccc(Br)cc1 | 36% |  |  |
| Nc1ccc(Sc2cc(Cl)ccc2[N+](=O)[O-])cc1 | 71% | 5.66 |  |
| O=[N+]([O-])c1cc(Cl)ccc1Sc1cccs1 | 81% | 5.80 |  |
| Nc1cccc(Sc2ccncc2)c1 | 36% |  |  |
| O=[N+]([O-])c1ccc(Cl)cc1Sc1ccccc1Br | 69% | 6.00 | inhibition (Astrocyte): Active; Activity (SH-SY5Y): Active; inhibition [3]: 71%; inhibition [4]: 6%; inhibition [5]: 2%; inhibition [6]: 16%; pIC50 [7]: 5.66; inhibition (Microglia): Active |

| Compound | inhibition [1] | pIC50 [2] | other results |
| --- | --- | --- | --- |
| Nc1ccc(Sc2ccc(N)cc2Cl)cc1 | 46% | 5.19 |  |
| CC(=O)Nc1ccccc1Sc1cc(Cl)ccc1[N+](=O)[O-] | 58% | 5.68 | inhibition [4]: 11%; inhibition [5]: 10%; inhibition [6]: 10% |
| O=[N+]([O-])c1cc(Cl)ccc1Sc1ccccc1 | 87% | 5.82 | inhibition (Astrocyte): Active; Activity (SH-SY5Y): Active; inhibition [3]: 74%; inhibition [4]: 28%; inhibition [5]: 13%; inhibition [6]: 46%; pIC50 [7]: 5.82; inhibition (Microglia): Active |
| O=[N+]([O-])c1ccc(Sc2ccccc2Br)c(Cl)c1 | 59% | 5.67 |  |
| COc1ccc(Sc2cccnc2)cc1 | 17% |  |  |
| O=[N+]([O-])c1ccc(Sc2cccs2)c(Cl)c1 | 69% | 5.28 |  |
| O=[N+]([O-])c1ccc(Cl)cc1Sc1ccncc1 | 80% | 5.73 |  |
| Nc1ccccc1Sc1cc(Cl)c(Cl)cc1[N+](=O)[O-] | 74% | 5.19 |  |
| O=[N+]([O-])c1ccc(SCc2ccccc2Br)c(Cl)c1 | 33% |  |  |
| O=[N+]([O-])c1cc(Cl)ccc1Sc1ccccn1 | 69% | 5.44 |  |
| O=[N+]([O-])c1cc(Cl)ccc1Sc1ccccc1Br | 79% | 6.00 | inhibition (Astrocyte): Active; Activity (SH-SY5Y): Active; inhibition [3]: 92%; inhibition [4]: 30%; inhibition [5]: 44%; inhibition [6]: 60%; pIC50 [7]: 5.85; inhibition (Microglia): Active |
| O=[N+]([O-])c1ccc(Cl)cc1Sc1ccccn1 | 56% | 5.10 |  |
| Nc1ccccc1Sc1ccc([N+](=O)[O-])cc1C(F)(F)F | 42% |  |  |
| CC(=O)Nc1ccccc1Sc1sccc1[N+](=O)[O-] | 31% |  |  |
| Nc1ccc(Sc2ccc([N+](=O)[O-])c(Cl)c2)cc1 | 79% | 5.83 | inhibition (Astrocyte): Active; Activity (SH-SY5Y): Active; inhibition [3]: 42%; inhibition [4]: 2%; inhibition [5]: 3%; inhibition [6]: 22%; inhibition (Microglia): Active |
| Cc1cnc(Sc2cccc(N)c2)c([N+](=O)[O-])c1 | 3% |  |  |
| CC(=O)Nc1ccc(Oc2ccc(Cl)cc2[N+](=O)[O-])cc1 | 17% |  |  |
| Nc1ccccc1Sc1sccc1[N+](=O)[O-] |  | 5.37 |  |
| CC(C)c1ccc(Sc2ccc(Cl)cc2[N+](=O)[O-])cc1 | 10% |  |  |
| Nc1cccc(Sc2ccc([N+](=O)[O-])cc2Cl)c1 | 78% | 5.49 |  |

| Compound | inhibition [1] | pIC50 [2] | other results |
| --- | --- | --- | --- |
| Nc1ccc(Oc2ccc([N+](=O)[O-])cc2Cl)cc1 | 77% | 5.66 |  |
| Nc1ccc(Sc2ccc(F)cc2[N+](=O)[O-])cc1 | 64% | 5.21 |  |
| Cc1cnc(Sc2ccc(-c3ccccc3)cc2)c([N+](=O)[O-])c1 | 2% |  |  |
| Nc1ccc(Cl)cc1Sc1ccccc1[N+](=O)[O-] |  | 5.14 |  |
| O=[N+]([O-])c1cc(Cl)c(Cl)cc1Sc1ccccc1Br | 49% | 5.54 |  |
| Cc1ccc([N+](=O)[O-])cc1S(=O)(=O)N(C)C | 99% |  | pIC50 [8]: 5.89; pIC50 [9]: 5.74; inhibition [6]: 0.43% |
| O=[N+]([O-])c1ccc(Sc2ccc(Br)cc2)c(Cl)c1 | 23% |  |  |
| Nc1ccccc1Sc1cc(Cl)ccc1[N+](=O)[O-] | 66% | 5.26 |  |
| CC(=O)Nc1ccc(Oc2ccc([N+](=O)[O-])cc2Cl)cc1 | 4% |  |  |
| CC(=O)c1ccc(Sc2ccncc2)c([N+](=O)[O-])c1 | 56% | 5.42 |  |
| O=[N+]([O-])c1ccc(Sc2ccc(Cl)cc2[N+](=O)[O-])cc1 | 6% |  |  |
| Nc1ccc(Sc2ccc([N+](=O)[O-])cc2Cl)cc1 | 83% | 5.40 |  |
| c1ccc(Sc2ccncc2)cc1 | 44% |  |  |
| O=[N+]([O-])c1ccc(Sc2ccccc2)c(Cl)c1 | 74% | 5.66 |  |
| c1cnc(Sc2ccncc2)nc1 | 12% |  |  |
| CC(C)c1ccccc1Sc1ccc([N+](=O)[O-])cc1Cl | 17% |  |  |
| Cc1cnc(Sc2ccncc2)c([N+](=O)[O-])c1 | 27% |  |  |
| Nc1cccc(Sc2ccc(Cl)cc2[N+](=O)[O-])c1 | 68% | 5.24 |  |
| O=c1c2ccccc2[nH]c(=S)n1-c1ccccc1 | 76% | 5.33 |  |
| c1ccc(-c2ccc(Sc3ccccn3)cc2)cc1 | 32% |  |  |
